For data set [1], the system named is Staphylococcus aureus. Description: Antibacterial activity against methicillin-resistant Staphylococcus aureus MRSA M923 by broth microdilution method. It is filed as functional. For orientation: Broth dilution looks for growth in wells or tubes with falling amounts of substance.
Data set [2] has as its system Staphylococcus aureus. Description: Antibacterial activity against Staphylococcus aureus ATCC 29213 by broth microdilution method. It is filed as functional.
Data set [3] can be described thus: Antibacterial activity against Staphylococcus aureus Mu50 ATCC 700699 by broth microdilution method. Format: functional, Staphylococcus aureus subsp. aureus Mu50.
Data set [4] relates to Staphylococcus aureus. Description: Antibacterial activity against methicillin-resistant Staphylococcus aureus MRSA 433 by broth microdilution method. It is filed as functional.
The test system of data set [5] is Staphylococcus aureus. Description: Antibacterial activity against methicillin-resistant Staphylococcus aureus MRSA F511 by broth microdilution method. It is filed as functional.
Data set [6] deals with HepG2. Description: Cytotoxicity against human HepG2 cells at 50 to 100 ug/ml after 48 hrs by presto-blue staining-based assay. Format: cell-based. The conditions noted are these: hepg2, 48 h. The method in brief:
(§1)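 HepG2 cells were grown in DMEM with 10% heat-inactivated FBS, 2 mM L-glutamine and penicillin/streptomycin. They were seeded at 40,000 cells/cm² on collagen-coated wells and treated two days later with enantiomers at 25–100 µg/ml (in DMSO) for 48 h. PrestoBlue resazurin was read after 1 h at 37 °C as absorbance at 570 nm against 600 nm. Data are mean ± SEM of 3 experiments in triplicate; Student's t test.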

Data set [7] concerns Staphylococcus epidermidis. Description: Antibacterial activity against linezolid-resistant methicillin-resistant Staphylococcus epidermidis by broth microdilution method. Format: functional.
Data set [8] relates to Staphylococcus aureus. Description: Antibacterial activity against linezolid-sensitive methicillin-resistant Staphylococcus aureus by broth microdilution method. It is filed as functional.
Data set [9] deals with HepG2. Description: Cytotoxicity against human HepG2 cells at 25 ug/ml after 48 hrs by presto-blue staining-based assay. Format: cell-based. The conditions noted are these: hepg2, 48 h. The method in brief:
as §1

In data set [10] the test system is HepG2. Description: Cytotoxicity against human HepG2 cells at 100 ug/ml after 48 hrs by presto-blue staining-based assay. It is filed as cell-based. The conditions noted are these: hepg2, 48 h. Put shortly:
as §1

Data set [11] concerns HepG2. Description: Cytotoxicity against human HepG2 cells at 25 to 100 ug/ml after 48 hrs by presto-blue staining-based assay. It is filed as cell-based. The conditions noted are these: hepg2, 48 h. Put shortly:
as §1

We go through 14 compounds from ChEMBL document CHEMBL3351809, “New potent antibacterials against Gram-positive multiresistant pathogens: effects of side chain modification and chirality in linezolid-like 1,2,4-oxadiazoles” (Bioorg Med Chem, 2014).

In brackets after ≈: the same amount, converted by molar mass.

As to `Cc1noc(-c2ccc(N3CC(Cn4ccnn4)OC3=O)cc2F)n1` (racemic), the MIC (in general, the least concentration at which growth counts as inhibited) is 25 µg/mL (≈ 72.6 µM) against Staphylococcus aureus [1]; 25 µg/mL (≈ 72.6 µM) with Staphylococcus aureus [2]; 1.6 µg/mL (≈ 4.65 µM) in [3]; 6.25 µg/mL (≈ 18.2 µM) in the data set with Staphylococcus aureus [4]; 12.5 µg/mL (≈ 36.3 µM) against Staphylococcus aureus [5].

As to `CNC(=S)NC[C@H]1CN(c2ccc(-c3nc(C)no3)cc2)C(=O)O1`, the Activity entry in the data set with HepG2 [6] was “Non-toxic”; in the data set on HepG2 [9] it was “Toxic”. Also, the values for the MIC (in [7]; in the data set with Staphylococcus aureus [8]) were 8 µg/mL (≈ 23 µM) and 0.5 µg/mL (≈ 1.44 µM), respectively.

Consider `C=C1CN(c2ccc(-c3nc(C)no3)cc2)C(=O)O1`, for which the MIC (in the data set on Staphylococcus aureus [1]; with Staphylococcus aureus [2]; in data set [3]; against Staphylococcus aureus [4]; with Staphylococcus aureus [5]) was > 50 µg/mL in each case.

As to `Cc1noc(-c2ccc(N3CC(CNC(N)=S)OC3=O)cc2F)n1` (racemic), the MIC (in the data set with Staphylococcus aureus [1]; in the data set on Staphylococcus aureus [2]; in data set [3]; with Staphylococcus aureus [4]; in the data set with Staphylococcus aureus [5]) was > 50 µg/mL in each case.

In the case of `Cc1noc(-c2ccc(N3CC(CN=C=S)OC3=O)cc2)n1` (racemic), the MIC against Staphylococcus aureus [1] is > 50 µg/mL; with Staphylococcus aureus [2], > 50 µg/mL; in [3], > 50 µg/mL; against Staphylococcus aureus [4], > 50 µg/mL; with Staphylococcus aureus [5], 50 µg/mL (≈ 158 µM).

For `CC(=O)NC[C@H]1CN(c2ccc(N3CCOCC3)c(F)c2)C(=O)O1` [LINEZOLID], the MIC against Staphylococcus aureus [1] and against Staphylococcus aureus [5] was 3.12 µg/mL (≈ 9.26 µM) throughout. Besides, in the data set with HepG2 [10], the Activity is given as 20%.

As for `CNC(=S)NCC1CN(c2ccc(-c3nc(C)no3)c(F)c2)C(=O)O1` (racemic), the MIC was 6.25 µg/mL (≈ 17.1 µM) against Staphylococcus aureus [1]; 6.25 µg/mL (≈ 17.1 µM) against Staphylococcus aureus [2]; 1.6 µg/mL (≈ 4.38 µM) in [3]; 3.12 µg/mL (≈ 8.55 µM) against Staphylococcus aureus [4]; 6.25 µg/mL (≈ 17.1 µM) against Staphylococcus aureus [5].

Turning to `CNC(=S)NCC1CN(c2ccc(-c3nc(C)no3)cc2)C(=O)O1` (racemic), the MIC with Staphylococcus aureus [1] is 6.25 µg/mL (≈ 18 µM); in the data set with Staphylococcus aureus [2] it was 6.25 µg/mL (≈ 18 µM); in data set [3], 1.6 µg/mL (≈ 4.61 µM); with Staphylococcus aureus [4], 3.12 µg/mL (≈ 9 µM); against Staphylococcus aureus [5] it was 6.25 µg/mL (≈ 18 µM).

With `C=C1CN(c2ccc(-c3nc(C)no3)c(F)c2)C(=O)O1`, the MIC (in the data set with Staphylococcus aureus [1]; against Staphylococcus aureus [2]; in [3]; in the data set on Staphylococcus aureus [4]; against Staphylococcus aureus [5]) was > 50 µg/mL in each case.

Take `Cc1noc(-c2ccc(N3CC(CNC(N)=S)OC3=O)cc2)n1` (racemic): the MIC was > 50 µg/mL with Staphylococcus aureus [1]; > 50 µg/mL against Staphylococcus aureus [2]; > 50 µg/mL in data set [3]; > 50 µg/mL in the data set on Staphylococcus aureus [4]; 50 µg/mL (≈ 150 µM) in the data set on Staphylococcus aureus [5].

Consider `Cc1noc(-c2ccc(N3CC(Cn4ccnn4)OC3=O)cc2)n1` (racemic), for which the MIC was 25 µg/mL (≈ 76.6 µM) against Staphylococcus aureus [1]; 25 µg/mL (≈ 76.6 µM) against Staphylococcus aureus [2]; 3.12 µg/mL (≈ 9.58 µM) in [3]; 12.5 µg/mL (≈ 38.3 µM) in the data set on Staphylococcus aureus [4]; 12.5 µg/mL (≈ 38.3 µM) against Staphylococcus aureus [5].

As to `CNC(=S)NC[C@@H]1CN(c2ccc(-c3nc(C)no3)c(F)c2)C(=O)O1`, the Activity result with HepG2 [11] was “Toxic”.

As to `Cc1noc(-c2ccc(N3CC(CN=C=S)OC3=O)cc2F)n1` (racemic), the MIC (against Staphylococcus aureus [1]; with Staphylococcus aureus [2]; in data set [3]; against Staphylococcus aureus [4]; with Staphylococcus aureus [5]) was > 50 µg/mL in each case.

`CNC(=S)NC[C@H]1CN(c2ccc(-c3nc(C)no3)c(F)c2)C(=O)O1`: the Activity result with HepG2 [11] is “Toxic”.
